Results gathered from unrelated publications.
Converted amounts (≈) assume the structure as drawn.

Structure (SMILES)	organism	test	test system	setting	measurement	value
O=C(OC[C@H]1O[C@H](n2cnc3c(Cl)nc(Cl)nc32)[C@@H](F)[C@@H]1F)c1ccccc1	Hepatitis C virus	viral replication, inhibitor	Huh-7	replicon	EC50	< 10 µM
CC(C)[C@H](NC(=O)OCc1ccccc1)C(=O)N1CCC[C@H]1C(=O)Nc1cccc(C#CC#Cc2cccc(NC(=O)[C@@H]3CCCN3C(=O)[C@@H](NC(=O)OCc3ccccc3)C(C)C)c2)c1	Hepatitis C virus	viral replication, inhibitor, luciferase	Huh-5-2, GETYPE1B	72 h, replicon	EC50	> 10 µM
O=C(CNc1nc(NS(=O)(=O)c2ccccc2)ncc1-c1nc2ccccc2s1)c1ccc(Cl)cc1	Enterovirus B	plaque formation	BGM, B4	–	IC50	92 µg/mL
C[C@@]12COCO[C@@H]1CC[C@]1(C)[C@@H]2CC[C@@H]2CN(Cc3cccs3)[C@@H](C3=CCOC3=O)C[C@H]21	unidentified human coronavirus	cytopathic effect	MRC5	25 µM, 72 h	inhibition	45.1%
C/C(O)=C1\C(=O)C(CC(C)C)N(C(=O)CCCCCc2ccccc2)C1=O (centres unmarked)	Proteus mirabilis	microbial growth	ATCC25933	–	MIC	> 200 µg/mL
CCCCOC(=O)N[C@@H](CC(C)C)C(=O)N1CCC[C@H]1C(=O)Nc1cccc(C#CC#Cc2cccc(NC(=O)[C@@H]3CCCN3C(=O)[C@H](CC(C)C)NC(=O)OCCCC)c2)c1	Hepatitis C virus	viral replication, inhibitor, luciferase	Huh-5-2, GETYPE1B	72 h, replicon	EC50	> 10 µM
CC1(C)OC[C@@]2(C)[C@H]3CC[C@@H]4CN(Cc5ccc(I)cc5)[C@@H](C5=CCOC5=O)C[C@H]4[C@]3(C)CC[C@H]2O1	unidentified human coronavirus	cytopathic effect	MRC5	25 µM, 72 h	inhibition	87.2%
Oc1ccc(/C=C/c2cc(O)cc(O)c2)cc1	Leishmania tarentolae	parasite growth, resazurin	–	48 h, promastigote	IC50	79.8 µM
C/C(O)=C1\C(=O)C(CC(C)C)N(C(=O)C=Cc2ccccc2)C1=O (centres unmarked)	Proteus mirabilis	microbial growth	ATCC25933	–	MIC	> 200 µg/mL
CCOC(=O)C=c1[nH]c(=O)c(=Cc2cn(-c3ccccc3)nc2-c2ccc(C)cc2)s1	Acinetobacter baumannii	microbial growth, well diffusion	–	100000 µg/mL	inhibition zone	11 mm
CCn1cc(C(=O)O)c(=O)c2cc(F)c(N3CCNCC3)cc21	Acinetobacter baumannii	microbial killing, broth dilution	BAA747	–	MBC	16 µM (≈ 5.11 µg/mL)
C[C@@]12COCO[C@@H]1CC[C@]1(C)[C@@H]2CC[C@@H]2CN(Cc3ccccc3)[C@@H](C3=CCOC3=O)C[C@H]21	unidentified human coronavirus	cytopathic effect	MRC5	25 µM, 72 h	inhibition	9.5%
CC(C)Oc1c(NC(=O)c2ccc(NC(=O)c3ccc(NC(=O)[C@H](CC(N)=O)NC(=O)c4ccc(NC(=O)c5ccc(C#N)cn5)cc4)cc3)c(OC(C)C)c2O)ccc(C(=O)O)c1O	Proteus mirabilis	microbial growth	DSM4479	–	MIC	8 µg/mL (≈ 9.02 µM)
CCOC(=O)N[C@@H](CC(C)C)C(=O)N1CCC[C@H]1C(=O)Nc1cccc(C#CC#Cc2cccc(NC(=O)[C@@H]3CCCN3C(=O)[C@H](CC(C)C)NC(=O)OCC)c2)c1	Hepatitis C virus	viral replication, inhibitor, luciferase	Huh-5-2, GETYPE1B	72 h, replicon	EC50	3.99e-05 µM
Cc1cn([C@H]2C[C@H](N=[N+]=[N-])[C@@H](CO)O2)c(=O)[nH]c1=O	Hepatitis C virus	viral replication, inhibitor	Huh-7	replicon	EC90	> 10 µM
O=C(Nc1ccccc1-c1ccc(F)c(F)c1)c1nccnc1C(F)(F)F	Venturia nashicola	microbial growth	–	–	EC50	0.8 µg/mL
CC1(C)OC[C@@]2(C)[C@H]3CC[C@@H]4CN(Cc5ccccc5C5CC5)[C@@H](C5=CCOC5=O)C[C@H]4[C@]3(C)CC[C@H]2O1	unidentified human coronavirus	cytopathic effect	MRC5	25 µM, 72 h	inhibition	93.2%
